Screening results (PubChem BioAssay)
UPR XBP1 act – adaptive UPR (XBP1) activation; CHO-XBP1 luciferase reporter, IRE1-XBP1 UPR activation, luminescence; percent of tunicamycin response, DMSO as zero; activation, % at 20 µM; actives 0.33% (n = 330,000);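 active = versus positive control, 20 µM dose yields 30% or more activation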;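 note: 100% = tunicamycin at 10 µg/mL and 0% = DMSO only wells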
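Material: CHO-XBP1 cells stably carrying IRE1-XBP1-driven luciferase reporter / Amount: 1000 cells per well / Compound: 20 µM, 1% DMSO / Times: 6 h treatment, 37 °C / Detection: luciferase luminescence / Measure: % activation of reporter signal versus tunicamycin and DMSO controls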
CHOP inhibitor – CHOP inhibition in unfolded protein response; actives 3.8% (n = 220,000); CHO-K1 CHOP-promoter luciferase, tunicamycin-induced, 15-18 h; inhibition, % at 10 µM;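 active = compounds that reduced the stress-induced luciferase reporter signal by more than about 70% of percent inhibition, limit read from the data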;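 note: 0% = tunicamycin plus vehicle and 100% = wells without tunicamycin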
UPR CHOP act – activators of apoptotic arm of unfolded protein response (CHOP) | CHO-CHOP luciferase reporter, UPR activation, luminescence; percent of tunicamycin response over DMSO baseline | activation, % at 10 µM | actives 0.34% (n = 330,000) | AID 449763;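 active = at 10 µM dose, activation of 40% or more, normalized to positive control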;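 note: 100% = tunicamycin at 10 µg/mL and 0% = DMSO alone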
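Material: CHO-CHOP cells, stable luciferase reporter of PERK-eIF2a-CHOP signalling; quantity: 500 reporter cells seeded per well; buffer or medium: F12 medium containing 10% fetal bovine serum; compound: one dose, 10 µM in 0.5% DMSO; incubation: 6 h compound treatment, 37 °C; measured by: Steady-Glo luciferase luminescence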
697 NFkB inh – lowers PMA/ionomycin-induced NF-kB signal in 697 B cells | inhibition, % at 4 µM | 697 B-cell NF-kB luciferase reporter, 16 h | actives 0.33% (n = 330,000) | AID 435022; in the data active = inhibition above about 35%
Gli-Sufu block – Gli-Sufu pathway antagonism | Sufu-KO-LIGHT fibroblasts, Gli luciferase reporter luminescence | inhibition, % at 5 µM | actives 0.74% (n = 340,000) | AID 588413;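 active = inhibition above about 55%, limit read from the data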;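 note: 0% = DMSO-treated cells and 100% = wells with medium but no cells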
Jurkat NFkB inh – inhibitors of the PMA/ionomycin-induced NF-kB reporter in Jurkat cells. inhibition, % at 4 µM. PMA/ionomycin-induced NF-kB luciferase reporter, luminescence. actives 0.53% (n = 330,000); in the data active = inhibition above about 50%
CHOP inh conf – confirmation of CHOP induction inhibitors; shares compounds with CHOP inhibitor; CHO-CHOP promoter luciferase reporter, tunicamycin-induced, luminescence; inhibition, % at 10 µM; actives 45% (n = 2,100); AID 504437;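 active = mean of three repeat readings of reporter signal inhibition above a set limit, cut at about 70% in these data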;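 note: 0% = tunicamycin plus vehicle and 100% = wells lacking tunicamycin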
The depositor's hits bear a star. A selection: hits, their analogues and other compounds. The true share with any hit is near 3.9%.

Results for O=C(c1ccc(Cl)c(S(=O)(=O)N2CCc3ccccc32)c1)N1CCN(c2ccccc2O)CC1 ?
UPR XBP1 act: 4; UPR CHOP act: 6; 697 NFkB inh: 8; Gli-Sufu block: 10; Jurkat NFkB inh: 8

What do the screens show for `N#CCOC(=O)c1cc(S(=O)(=O)N2CCCCC2)ccc1N1CCOCC1`?
UPR XBP1 act: 0; UPR CHOP act: 1; 697 NFkB inh: 17; Gli-Sufu block: -2; Jurkat NFkB inh: 14

Results for COc1ccc(N(C)C(=O)Cc2c(C(=O)O)n(C)c3ccccc23)c(OC)c1 ?
UPR XBP1 act: -1; UPR CHOP act: 1; 697 NFkB inh: -9; Gli-Sufu block: 2; Jurkat NFkB inh: -8

Results for CCC(C)(C)C1CCC(NC(=O)c2ccc(S(=O)(=O)N3CCOCC3)cc2)CC1 (configuration not stated) ?
UPR XBP1 act: 0; UPR CHOP act: 0; 697 NFkB inh: -24; Gli-Sufu block: 12; Jurkat NFkB inh: -1

How did Cc1cccc(NC2=C/C(=N/S(=O)(=O)c3cccs3)c3ccccc3C2=O)c1 do in these assays?
CHOP inhibitor: 106*; Gli-Sufu block: 34; CHOP inh conf: 114*

Results for CCOC(=O)N1CCC(n2c(=S)[nH]c3cc(OCC)c(OCC)cc3c2=O)CC1 ?
UPR XBP1 act: 24; CHOP inhibitor: 101*; UPR CHOP act: 16; 697 NFkB inh: 7; Gli-Sufu block: 13; Jurkat NFkB inh: 16; CHOP inh conf: 98*

What do the screens show for `O=C(CSc1nc2sc3c(c2c(=O)n1-c1ccccc1)CCCC3)N/N=C/c1ccccc1C(=O)O`?
UPR XBP1 act: -4; UPR CHOP act: -1; 697 NFkB inh: 6; Gli-Sufu block: -4; Jurkat NFkB inh: 7

Results for O=C1C(Cl)=C(N2CCCCC2)C(=O)C(Cl)=C1c1cnc(N2CCCCC2)s1 ?
UPR XBP1 act: 0; UPR CHOP act: 128*; 697 NFkB inh: -41; Gli-Sufu block: 11; Jurkat NFkB inh: -25; CHOP inh conf: 95*

Results for Oc1ccc(Br)cc1-c1nc2cnccn2c1NC1CCCCC1 ?
UPR XBP1 act: 9; CHOP inhibitor: 98*; UPR CHOP act: 0; 697 NFkB inh: -24; Gli-Sufu block: 10; Jurkat NFkB inh: 19; CHOP inh conf: 87*

Results for CCCN(CCC)C(=O)CSc1nc2ccccc2c(=O)n1C1CCCC1 ?
UPR XBP1 act: -4; CHOP inhibitor: 97*; UPR CHOP act: -2; 697 NFkB inh: 3; Gli-Sufu block: 5; Jurkat NFkB inh: 10; CHOP inh conf: 4

Results for O=C(COC(=O)CCC(=O)c1ccc(F)cc1)NCc1ccccc1Cl ?
UPR XBP1 act: 1; UPR CHOP act: -1; 697 NFkB inh: 14; Gli-Sufu block: -2; Jurkat NFkB inh: 1

Results for COC(=O)c1sc2nc(C)nc(SCC(=O)Nc3sccc3C(N)=O)c2c1C ?
UPR XBP1 act: -1; UPR CHOP act: -1; 697 NFkB inh: 4; Gli-Sufu block: -11; Jurkat NFkB inh: 1

How did Cc1ccc(-c2cc(-c3cccc(F)c3)n[nH]2)c(O)c1 do in these assays?
UPR XBP1 act: 3; CHOP inhibitor: -59; UPR CHOP act: 2; 697 NFkB inh: -224; Gli-Sufu block: -77; Jurkat NFkB inh: -141

What do the screens show for `COc1ccc(/C=C(\C#N)c2nc3ccc(C)cc3[nH]2)cc1Oc1ccc(C(F)(F)F)cc1[N+](=O)[O-]`?
UPR XBP1 act: 14; CHOP inhibitor: 102*; UPR CHOP act: 9; 697 NFkB inh: -39; Gli-Sufu block: 5; Jurkat NFkB inh: 3; CHOP inh conf: 58

What do the screens show for `Nc1c(S(=O)(=O)c2ccccc2)c2nc3ccccc3nc2n1/N=C/c1cccc(O)c1`?
UPR XBP1 act: 2; CHOP inhibitor: 103*; UPR CHOP act: 4; 697 NFkB inh: 9; Gli-Sufu block: 4; Jurkat NFkB inh: -14; CHOP inh conf: 72*

What do the screens show for `CCCCOC(=O)c1ccc(NC(=O)COC(=O)c2ccc3ncsc3c2)cc1`?
UPR XBP1 act: 0; UPR CHOP act: 4; 697 NFkB inh: -16; Gli-Sufu block: -27; Jurkat NFkB inh: -39

What do the screens show for `O=c1[nH]c(=O)n(C2CCCCCC2)c(O)c1C=NCc1ccc(F)cc1`?
UPR XBP1 act: 1; CHOP inhibitor: 107*; UPR CHOP act: 0; 697 NFkB inh: 9; Gli-Sufu block: 4; Jurkat NFkB inh: -4; CHOP inh conf: 41

Results for O=[N+]([O-])c1c(NCCCO)cc(Sc2ccc(Cl)cc2)c2nonc12 ?
CHOP inhibitor: 111*; Gli-Sufu block: -6; CHOP inh conf: 141*

What do the screens show for `COc1ccc(OC)c(NC(=O)c2cc3c(Cl)nc4ccccc4c3s2)c1`?
UPR XBP1 act: 10; CHOP inhibitor: 59; UPR CHOP act: 1; 697 NFkB inh: 31; Gli-Sufu block: 10; Jurkat NFkB inh: -1

How did CCOc1ccc(C(C)=O)cc1COC(=O)c1ccc2c(c1)NC(=O)CS2 do in these assays?
UPR XBP1 act: -3; UPR CHOP act: -1; 697 NFkB inh: 18; Gli-Sufu block: -16; Jurkat NFkB inh: 11

Results for CC(C)[C@H](NC(=O)N1CCn2c1nc1ccccc12)C(=O)NC1CCCCC1 ?
UPR XBP1 act: -4; UPR CHOP act: -1; 697 NFkB inh: -15; Gli-Sufu block: -12; Jurkat NFkB inh: -2

Results for CCCC(NS(=O)(=O)c1ccc(-c2ccc(=O)[nH]n2)s1)c1cccs1 (configuration not stated) ?
UPR XBP1 act: -2; UPR CHOP act: 4; 697 NFkB inh: -33; Gli-Sufu block: -15; Jurkat NFkB inh: -12

Results for CCCOC(=O)c1ccc(Oc2cn[nH]c2-c2ccc(OC)cc2O)cc1 ?
UPR XBP1 act: -6; CHOP inhibitor: 106*; UPR CHOP act: -3; 697 NFkB inh: -38; Gli-Sufu block: -6; Jurkat NFkB inh: 16; CHOP inh conf: 116*

What do the screens show for `Cc1ccc(C(=O)Nc2ccc3c(c2)OCO3)cc1Cl`?
UPR XBP1 act: -3; UPR CHOP act: 5; 697 NFkB inh: -70; Jurkat NFkB inh: -149

What do the screens show for `Cc1ccc(Cn2nc(C)c(C(=O)NCC(c3ccc(F)cc3)N3CCOCC3)c2Cl)cc1` (configuration not stated)?
UPR XBP1 act: -2; UPR CHOP act: -1; 697 NFkB inh: 2; Gli-Sufu block: 6; Jurkat NFkB inh: 5

Results for Cc1cc(C)c(OCC(=O)OCC(=O)NNC(=O)c2ccccc2F)c(C)c1 ?
UPR XBP1 act: 3; UPR CHOP act: 1; 697 NFkB inh: 21; Gli-Sufu block: -4; Jurkat NFkB inh: 0
